Active and inactive are the calls of the source. The rule behind the calls is not given here.
Legend:
[1] = target: T1, Leucyl-cystinyl aminopeptidase (Homo sapiens, UniProt Q9UIQ6); assay: Inhibition of human recombinant IRAP expressed in HeLa cells assessed as L-Leucine-7-amido-4-methyl coumarin hydrolysis to 7-amido-4-methyl coumarin at 50 to 100 uM after 5 to 10 mins by fluorescence assay relative to control; type: cell-based
[2] = target: T2, Endoplasmic reticulum aminopeptidase 2 (Homo sapiens, UniProt Q6P179); assay: Inhibition of recombinant ERAP2 (unknown origin) expressed in baculovirus-infected Hi5 insect cells assessed as L-Arginyl-7-amido-4-methyl coumarin hydrolysis to 7-amido-4-methyl coumarin at 50 to 100 uM after 5 to 10 mins by fluorescence assay relative to control
T2 sequence (Q6P179 whole entry): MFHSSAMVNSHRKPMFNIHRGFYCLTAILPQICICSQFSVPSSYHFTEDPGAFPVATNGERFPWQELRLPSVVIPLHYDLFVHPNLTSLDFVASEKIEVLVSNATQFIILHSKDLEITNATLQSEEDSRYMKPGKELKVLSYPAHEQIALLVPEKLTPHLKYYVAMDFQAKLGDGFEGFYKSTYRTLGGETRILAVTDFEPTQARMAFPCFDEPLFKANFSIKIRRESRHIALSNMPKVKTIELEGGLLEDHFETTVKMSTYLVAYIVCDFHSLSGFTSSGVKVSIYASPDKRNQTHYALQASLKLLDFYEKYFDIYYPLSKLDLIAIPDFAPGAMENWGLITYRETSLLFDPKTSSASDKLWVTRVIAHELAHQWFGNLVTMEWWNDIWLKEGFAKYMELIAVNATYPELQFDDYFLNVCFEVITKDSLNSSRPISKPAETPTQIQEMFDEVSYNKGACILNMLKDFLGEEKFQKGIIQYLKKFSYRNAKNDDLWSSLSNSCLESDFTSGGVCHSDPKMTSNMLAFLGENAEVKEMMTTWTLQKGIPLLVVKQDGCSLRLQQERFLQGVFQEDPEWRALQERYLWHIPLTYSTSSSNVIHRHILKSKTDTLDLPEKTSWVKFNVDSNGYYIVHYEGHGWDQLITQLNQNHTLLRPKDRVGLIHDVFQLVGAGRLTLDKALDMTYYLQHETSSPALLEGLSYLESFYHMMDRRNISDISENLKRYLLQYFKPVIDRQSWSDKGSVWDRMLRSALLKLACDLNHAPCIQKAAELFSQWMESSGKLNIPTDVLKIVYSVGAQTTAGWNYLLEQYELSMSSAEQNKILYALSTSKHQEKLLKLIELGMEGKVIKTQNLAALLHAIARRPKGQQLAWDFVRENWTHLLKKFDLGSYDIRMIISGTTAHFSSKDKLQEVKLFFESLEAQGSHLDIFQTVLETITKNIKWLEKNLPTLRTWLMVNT
How it was run: (§1)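 ERAP2 was made as a recombinant protein in baculovirus-infected Hi5 insect cells and purified by affinity chromatography. Activity was monitored fluorogenically as the rate of R-AMC hydrolysis. Inhibitor was titrated, and inhibition was also examined at 50 μM and across 50–100 μM.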

[3] = target: Endoplasmic reticulum aminopeptidase 1 (Homo sapiens) (UniProt Q9NZ08); assay: Inhibition of recombinant ERAP1 (unknown origin) expressed in baculovirus-infected Hi5 insect cells assessed as L-Leucine-7-amido-4-methyl coumarin hydrolysis to 7-amido-4-methyl coumarin at 50 uM after 5 to 10 mins by fluorescence assay
Chain of Endoplasmic reticulum aminopeptidase 1 (Homo sapiens) (Q9NZ08 whole entry): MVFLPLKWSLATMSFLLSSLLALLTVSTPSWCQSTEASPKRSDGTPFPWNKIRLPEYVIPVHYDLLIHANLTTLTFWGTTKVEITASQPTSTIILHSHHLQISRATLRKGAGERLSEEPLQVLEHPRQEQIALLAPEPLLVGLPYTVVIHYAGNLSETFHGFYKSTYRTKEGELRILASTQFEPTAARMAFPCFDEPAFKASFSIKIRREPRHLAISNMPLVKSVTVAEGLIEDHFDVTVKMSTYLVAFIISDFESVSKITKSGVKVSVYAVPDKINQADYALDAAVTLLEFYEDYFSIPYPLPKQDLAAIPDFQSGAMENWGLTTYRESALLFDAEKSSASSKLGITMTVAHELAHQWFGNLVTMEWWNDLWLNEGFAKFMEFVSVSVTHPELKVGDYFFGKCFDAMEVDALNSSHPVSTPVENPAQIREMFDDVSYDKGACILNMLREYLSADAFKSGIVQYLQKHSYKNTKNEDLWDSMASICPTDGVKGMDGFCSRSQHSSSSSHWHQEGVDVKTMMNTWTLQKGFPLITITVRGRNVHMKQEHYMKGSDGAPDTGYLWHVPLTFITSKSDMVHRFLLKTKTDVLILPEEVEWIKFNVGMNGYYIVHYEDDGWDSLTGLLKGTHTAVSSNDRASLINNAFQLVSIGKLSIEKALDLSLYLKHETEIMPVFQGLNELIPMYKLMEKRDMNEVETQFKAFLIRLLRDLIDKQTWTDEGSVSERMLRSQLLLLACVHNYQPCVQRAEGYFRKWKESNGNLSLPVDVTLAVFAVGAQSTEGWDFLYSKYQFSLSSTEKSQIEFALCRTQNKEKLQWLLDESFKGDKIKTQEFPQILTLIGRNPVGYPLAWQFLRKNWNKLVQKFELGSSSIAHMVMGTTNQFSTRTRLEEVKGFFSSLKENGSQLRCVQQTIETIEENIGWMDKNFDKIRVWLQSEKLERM
How it was run: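 ERAP1 was made as a recombinant protein in Hi5 insect cells infected with recombinant baculovirus and affinity-purified to homogeneity. Activity was followed as the kinetics of hydrolysis of the fluorogenic substrate L-AMC. Inhibitor was titrated at increasing amounts, and single-point inhibition was checked at 50 μM.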

[4] = target: T1, Leucyl-cystinyl aminopeptidase; assay: Inhibition of human recombinant IRAP expressed in HeLa cells assessed as L-Leucine-7-amido-4-methyl coumarin hydrolysis to 7-amido-4-methyl coumarin after 5 to 10 mins by fluorescence assay; type: cell-based
[5] = target: T2, Endoplasmic reticulum aminopeptidase 2; assay: Inhibition of recombinant ERAP2 (unknown origin) expressed in baculovirus-infected Hi5 insect cells assessed as L-Arginyl-7-amido-4-methyl coumarin hydrolysis to 7-amido-4-methyl coumarin after 5 to 10 mins by fluorescence assay
[6] = target: T2, Endoplasmic reticulum aminopeptidase 2; assay: Inhibition of recombinant ERAP2 (unknown origin) expressed in baculovirus-infected Hi5 insect cells assessed as L-Arginyl-7-amido-4-methyl coumarin hydrolysis to 7-amido-4-methyl coumarin at 50 uM after 5 to 10 mins by fluorescence assay; how it was run: as §1

T1 sequence (Q9UIQ6 whole entry): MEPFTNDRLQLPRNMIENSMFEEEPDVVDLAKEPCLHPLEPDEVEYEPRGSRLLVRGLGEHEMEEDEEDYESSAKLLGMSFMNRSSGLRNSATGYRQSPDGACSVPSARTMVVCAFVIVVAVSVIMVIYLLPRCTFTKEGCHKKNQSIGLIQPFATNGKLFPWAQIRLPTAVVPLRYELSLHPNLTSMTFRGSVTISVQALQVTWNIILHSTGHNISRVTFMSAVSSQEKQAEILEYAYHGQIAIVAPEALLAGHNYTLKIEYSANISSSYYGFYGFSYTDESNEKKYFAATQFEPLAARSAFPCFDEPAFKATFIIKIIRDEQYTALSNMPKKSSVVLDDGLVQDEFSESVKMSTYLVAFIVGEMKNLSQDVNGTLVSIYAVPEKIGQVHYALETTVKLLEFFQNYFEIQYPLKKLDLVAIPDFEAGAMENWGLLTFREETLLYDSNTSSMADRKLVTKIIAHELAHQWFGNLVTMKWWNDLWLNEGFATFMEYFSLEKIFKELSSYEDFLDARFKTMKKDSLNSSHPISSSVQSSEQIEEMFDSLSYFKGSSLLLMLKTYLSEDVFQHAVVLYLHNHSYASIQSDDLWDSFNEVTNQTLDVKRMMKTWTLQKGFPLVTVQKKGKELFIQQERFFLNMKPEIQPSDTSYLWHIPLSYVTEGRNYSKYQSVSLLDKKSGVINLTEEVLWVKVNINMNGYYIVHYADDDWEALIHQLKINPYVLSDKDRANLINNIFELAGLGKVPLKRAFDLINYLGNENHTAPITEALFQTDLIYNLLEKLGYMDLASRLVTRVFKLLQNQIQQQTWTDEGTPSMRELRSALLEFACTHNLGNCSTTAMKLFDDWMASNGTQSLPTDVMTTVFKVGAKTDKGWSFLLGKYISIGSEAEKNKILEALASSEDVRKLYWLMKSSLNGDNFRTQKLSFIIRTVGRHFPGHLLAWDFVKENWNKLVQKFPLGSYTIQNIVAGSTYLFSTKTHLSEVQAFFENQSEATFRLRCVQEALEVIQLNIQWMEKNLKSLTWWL

Nc1ccc(C(=O)O)cc1NC(=O)[C@@H](N)CCc1ccccc1
inhibition [1]: < 20% | inhibition [2]: < 20% | inhibition [3]: inactive | IC50 [4]: > 100 µM | IC50 [5]: > 100 µM

CC(C)[C@H](NC(=O)c1ccc(N)c(NC(=O)[C@@H](N)CCc2ccccc2)c1)C(=O)O
inhibition [1]: < 20% | inhibition [6]: inactive | inhibition [3]: inactive | IC50 [4]: > 100 µM

COC(=O)[C@H](C)NC(=O)c1ccc(N)c(NC(=O)[C@@H](N)CCc2ccccc2)c1
inhibition [6]: inactive | inhibition [3]: inactive

COC(=O)[C@H](CCCNC(=N)N)NC(=O)c1ccc(N)c(NC(=O)[C@@H](N)CCc2ccccc2)c1
inhibition [6]: inactive | inhibition [3]: inactive

COC(=O)[C@@H](NC(=O)c1ccc(N)c(NC(=O)[C@@H](N)CCc2ccccc2)c1)[C@@H](C)O
inhibition [6]: inactive | inhibition [3]: inactive

COC(=O)[C@H](Cc1ccc(O)cc1)NC(=O)c1ccc(N)c(NC(=O)[C@@H](N)CCc2ccccc2)c1
inhibition [2]: < 20% | IC50 [5]: > 100 µM

Nc1ccc(C(=O)N[C@@H](Cc2c[nH]c3ccccc23)C(=O)OCc2ccccc2)cc1NC(=O)[C@@H](N)CCc1ccccc1
inhibition [3]: inactive

COC(=O)c1ccc(N)c(NC(=O)[C@@H](N)CCc2ccccc2)c1
inhibition [2]: < 20% | inhibition [3]: inactive | IC50 [5]: > 100 µM

Source: ChEMBL document CHEMBL2417496, “Novel selective inhibitors of aminopeptidases that generate antigenic peptides” (Bioorg Med Chem Lett, 2013)
